The labels stand for the following.
B1: tRNA (parent)
chain: GUUCCGUUGGCGUAAUGGUAACGCGUCUCCCUCCUAAGGAGAAGACUGCGGGUUCGAGUCCCGUACGGAACG

Fewer inactive variants are shown than the library holds.

This data set covers variants of B1. The data set is described as follows: yeast fitness relative to wild type (ratio to wild type); higher = fitter; tRNA-Arg(CCU), competitive growth, 37 C, YPD. In a few lines:
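The tRNA-Arg(CCU) gene variants were made by chemical synthesis with a 3% per-site mutation rate at 69 sites and inserted at the native genomic locus of Saccharomyces cerevisiae. After pooling, the strains were competed in YPD at 37°C for 24 hours in six parallel replicates. Gene amplicons from the start population and each end population were read by 100-nucleotide paired-end sequencing, and Darwinian fitness relative to wild type was taken from genotype frequency changes. Genotypes needed ≥ 100 starting reads, and estimates < 0.5 were set to 0.5.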
For A20C C29U A37G, the yeast fitness was 0.753.

For the variant A20C C27A G52C, the yeast fitness was 0.595.

Regarding A20C C24A C60G, the yeast fitness was no more than 0.5. Then A20C C62U A70G, with 0.733. Then A20C C24U C55G, with 0.643; and A20C C24U C55U, with no more than 0.5; and A20C C29U C31G C61G, with no more than 0.5. Take A20C G23A: the yeast fitness stood at 0.788. In the case of A20C C61G C62A it was no more than 0.5; in that of A20C C33U A43C G48C, 0.525; in that of A20C G38A, 0.707.

Consider A20C G38C, for which the yeast fitness was 0.639. Then A20C G25A, with 1.06. In the case of A20C G25C it was 0.783; in that of A20C C30U C33G A40G, 0.537; in that of A20C G23C C27A, 0.574. A20C C30G C60A: the yeast fitness is no more than 0.5. Then A20C C22U C33U, with 0.542; and A20C C33A G41C C49G A70U, with 0.575; and A20C C31U U53A, with no more than 0.5. In the case of A20C C31A G39C C49U it was no more than 0.5; in that of A20C C49A, 0.575. Then A20C C31A A70U, with no more than 0.5; and A20C C24U A43C, with no more than 0.5; and A20C C24A A36C G48C, with no more than 0.5. Regarding A20C C31U G68C, the yeast fitness is 0.609. Then A20C G38A C49A G58C A65G G68A A69C, with 0.589; and A20C C30A A45U C60U, with no more than 0.5; and A20C C24G C27U C31G A65C, with no more than 0.5. Then A20C C24U C66U, with no more than 0.5; and A20C C27U A36G A65G G67A, with 0.542. As for A20C G23A C55G, the yeast fitness was 0.593. Then A20C C55A, with 0.699.

A20C C24G G39C G68C: the yeast fitness is no more than 0.5. Then A20C G23A A70U, with 0.551; and A20C C55G A65G, with 0.53. In the case of A20C G23C C27A U64A it was no more than 0.5.

Turning to A20C C30A, the yeast fitness turned out to be 0.746. A20C C30U C66U: the yeast fitness is no more than 0.5. In the case of A20C C62U it was 0.923; in that of A20C C62A, 0.831; in that of A20C C62G, 0.618. Turning to A20C G38C G63A A70C, the yeast fitness is no more than 0.5. On to A20C C33A G48A C66U A70G, for which the yeast fitness is no more than 0.5.

Regarding A20C G48C, the yeast fitness amounted to 0.889. As to A20C C33U G38C, the yeast fitness is no more than 0.5. In the case of A20C C66G it was 0.766. Then A20C C66U, with 0.931. With A20C C66A, the yeast fitness was 0.697.

Turning to A20C C55U A70C, the yeast fitness was determined as 0.612. In the case of A20C C27A C30A C31U G52A it was no more than 0.5.

Consider A20C C30A A70G, for which the yeast fitness worked out at 0.588.

Consider A20C C46A G68A, for which the yeast fitness was 0.875. In the case of A20C C34U C60A C66U it was 0.605; in that of A20C G23A G50A C55G C60A, no more than 0.5.

On to A20C C24A, for which the yeast fitness was found to be 0.751. As for A20C C24U, the yeast fitness amounted to 0.798. Then A20C C34G A43C C62U G68C, with no more than 0.5; and A20C C34G A43C G56A C61U, with 0.705.

Regarding A20C C27U A45U, the yeast fitness was 0.636. In the case of A20C C24U A40G A42U G50A G51C A70C it was no more than 0.5.

A20C C27G A57C: the yeast fitness is no more than 0.5.

On to A20C G39A, for which the yeast fitness was found to be 0.84. Then A20C C22U C34U U35G U47C A65C, with no more than 0.5.

In the case of A20C C29U A37G A69U, the yeast fitness was determined as 0.526. Then A20C G39C A70U, with 0.521. In the case of A20C C22U A43U A69C it was no more than 0.5; in that of A20C C22U A40U, no more than 0.5; in that of A20C C31G G58C, 0.92.

As for A20C C30G C62U, the yeast fitness is 0.554. Then A20C C49G C62U, with no more than 0.5; and A20C G38C A70C, with no more than 0.5; and A20C C29G A69C, with 0.539. Then A20C C33A A65U, with no more than 0.5; and A20C C22U, with 0.729.

As for A20C C62U A65G, the yeast fitness was determined as 0.593.

For A20C C34A A37G C46A G63C A69C, the yeast fitness was no more than 0.5.

As to A20C C29U G50C, the yeast fitness is no more than 0.5. For A20C C27U U59G, the yeast fitness was found to be 0.582. With A20C C34G A42G, the yeast fitness was 0.922. Then A20C C22U C29G G41C C49G U53A C66U, with no more than 0.5; and A20C C29U C49G G58A, with no more than 0.5. In the case of A20C G25A A57G it was 0.694; in that of A20C C30A A57U, no more than 0.5.

The values above are taken from the RNAGym collection of RNA variant scans (doi:10.1126/science.aae0568).
